# Bioassay records from PubChem.
# Most compounds without a hit are left out; they make up all but 4.9% or so of the library.
# RAM inhibit: blocks the yeast RAM network; S. cerevisiae dse1pr::URA3 reporter, 5-FOA growth OD615, 2 d; analog-sensitive cbk1-as2 kinase mutant strain; inhibition, % at 50 µM; 1.8% of 190,000 active; AID 868;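 active = inhibition above a set limit, 3 SD over mean compound inhibition, cut at about 8.4% in these data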;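 note: 0% = DMSO-only wells with no growth and 100% = 10 µM 1-NA-PP1 full growth; inhibition rescues growth on 5-FOA so higher OD means more RAM inhibition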
# WT yeast gro inh: growth inhibition of WT yeast, mitochondrial fusion screen; inhibition, % at 10 µM; 2.1% of 190,000 active; mitochondrial fusion phenotypic screen, WT strain; in the data active = inhibition above about 58%; tested in S. cerevisiae
# NPY-Y1 PAM-ag: human NPY-Y1 potentiation or agonism, primary screen | AID 1304 | P25929 | activation, % at 3.6 µM | 0.37% of 220,000 active | NPY-Y1 expressing cells, potentiator/agonist activation; in the data active = activation above about 33%, passing the limit was not always enough;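 note: cells stimulated with NPY at EC10 then isoproterenol at EC100; 0% = low agonist plus stimulus and 100% = saturating agonist plus stimulus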
# NPY-Y2 PAM-ag: potentiators or agonists of human neuropeptide Y receptor Y2. activation, % at 3.6 µM. P49146. AID 1359. 0.45% of 220,000 active. cells expressing NPY-Y2, potentiator/agonist read-out; in the data active = activation above about 27%;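 note: cells stimulated with NPY near EC25 plus isoproterenol at EC100; 0% = vehicle plus submaximal agonist and 100% = vehicle plus saturating agonist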
# Target sequence (P49146 whole entry, looked up): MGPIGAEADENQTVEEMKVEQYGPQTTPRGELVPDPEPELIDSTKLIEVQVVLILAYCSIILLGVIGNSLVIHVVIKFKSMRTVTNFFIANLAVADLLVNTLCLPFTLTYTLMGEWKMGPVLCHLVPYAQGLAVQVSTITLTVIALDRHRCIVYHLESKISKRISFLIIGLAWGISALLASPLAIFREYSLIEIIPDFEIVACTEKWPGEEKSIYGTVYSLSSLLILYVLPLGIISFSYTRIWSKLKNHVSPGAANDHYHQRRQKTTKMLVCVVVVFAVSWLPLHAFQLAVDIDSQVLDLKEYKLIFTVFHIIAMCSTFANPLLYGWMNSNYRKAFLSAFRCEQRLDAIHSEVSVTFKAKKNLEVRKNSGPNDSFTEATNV
# NPY Y2 blocker: blocks the human neuropeptide Y Y2 receptor | inhibition, % at 2.7 µM | NPY-Y2 expressing cells, antagonist mode | P49146 | 0.99% of 140,000 active | AID 793; in the data active = inhibition above about 17%;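 note: 0% = vehicle with agonist challenge and 100% = reference antagonist with challenge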
# NPY Y1 blocker: antagonists of human neuropeptide Y receptor Y1 | AID 1040 | P25929 | inhibition, % at 3.6 µM | HEK293-CNG Y1 cells, membrane potential fluorescence; NPY at EC95, then isoproterenol | 1% of 200,000 active;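 active = inhibition above the campaign mean inhibition of all tested compounds plus 3 SD, cut at about 20% in these data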;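 note: 0% = DMSO wells given NPY plus isoproterenol and 100% = isoproterenol alone without NPY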
#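 Test system – HEK293 Y1/CNG channel cell line · Also added – NPY agonist 25 nM, then isoproterenol 1 µM plus Ro 20-1724 25 µM · Compound dosing – one concentration, 3.6 µM, in 0.4% DMSO · Schedule – compound incubation 1 h at room temperature, readout 45 min post-stimulation · Technique – fluorescence, membrane potential probe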
# * = called active by the depositor; / = no result shown.
SMILES,RAM inhibit,WT yeast gro inh,NPY-Y1 PAM-ag,NPY-Y2 PAM-ag,NPY Y2 blocker,NPY Y1 blocker
Clc1ccc(-c2ccc(SCc3ccccn3)nn2)cc1,4.1,10.0,19.9,2.5,0.7,-3.0
CCOC(=O)c1cccc(NC(=O)COc2ccc([N+](=O)[O-])cc2)c1,-0.5,-4.8,6.2,7.9,0.7,2.3
CC(=O)Nc1ccc(S(=O)(=O)N2CCN(C34CC5CC(CC(C5)C3)C4)CC2)cc1,1.4,5.8,11.8,12.2,6.0,2.2
Cc1nn(-c2ccccc2)c(N)c1C(O)(CC(=O)C(F)(F)F)C(F)(F)F (configuration not stated),9.0*,10.0,6.1,1.9,0.1,-1.1
COc1cccc(OCC(=O)N(Cc2nc(-c3ccc(Cl)cc3)no2)C(C)C)c1,10.4*,41.4,-42.2,-43.4,11.7,7.5
CC(C)(C)NCC(O)COc1ccccc1C(C)(C)C (configuration not stated),0.8,0.1,107.6*,99.2*,4.4,-12.2
COc1ccc(CNC(=O)C(C#N)c2nc3ccccc3nc2N2CCN(C)CC2)cc1 (configuration not stated),-0.4,-0.8,-16.5,-13.4,17.7*,11.0
COc1ccc(-c2cc(C(=O)N3CCN(c4ccccc4)CC3)no2)cc1OC,3.5,15.4,-34.9,-9.8,4.3,10.6
CCOC(=O)Cc1csc(NC(=S)NC(=O)c2ccc(C)cc2)n1,9.7*,-0.5,-19.5,3.6,7.1,-3.8
O=C(N/N=C/c1ccco1)c1cc(Br)ccc1OCc1ccccc1,3.0,-12.1,-52.8,-18.9,9.6,9.8
Cc1cccc(OCc2nc3c4c(ncn3n2)-c2ccccc2CC42CCCC2)c1,9.2*,0.9,13.1,-8.6,1.4,-1.0
COc1ccc(CCNc2nc(-c3ccco3)cc(C(F)(F)F)n2)cc1OC,10.1*,19.4,-12.6,-11.0,7.3,7.9
O=C(N/N=C/c1ccncc1)c1ccccc1OCc1ccc(Br)cc1,0.0,8.8,-116.6,-53.6,42.6*,32.4*
COC(=O)CSc1nc(-c2ccccc2)cc(-c2ccco2)c1C#N,9.7*,-1.4,7.8,-21.7,20.8*,23.1*
C=C(C)COc1ccc(-c2[nH]ncc2-c2ccc(Br)cc2)c(O)c1,6.6,94.7*,10.9,28.2,-2.5,0.7
Cc1c(NC(=O)CN2CCC(C(N)=O)CC2)cccc1[N+](=O)[O-],0.5,4.6,-2.7,-2.1,/,1.5
CCCc1cc(-c2[nH]ncc2-c2ccc3c(c2)OCCCO3)c(O)cc1OC,8.1,45.2,22.5,-9.0,2.2,1.1
Cn1c(=O)c2c(nc(SCc3ccccc3)n2Cc2ccc(Cl)cc2)n(C)c1=O,8.9*,42.5,-3.7,-15.4,3.8,9.8
CN(Cc1ccc(F)cc1)C(=O)COc1ccccc1-c1ccccc1,2.0,64.1*,-1.5,2.1,7.8,5.7
CN(C)S(=O)(=O)c1cccc(NC(=O)c2ccncc2)c1,1.1,-10.4,5.3,-3.5,0.9,0.5
Cc1ccc(N2C(=O)CC(N(CCc3ccccc3)C(=S)Nc3ccc(N(C)C)cc3)C2=O)cc1 (configuration not stated),1.7,24.4,23.4,11.6,-0.4,-4.2
NC(=S)N/N=C/c1ccc(-c2ccc(Cl)c(Cl)c2)o1,2.5,69.4*,-13.7,-12.9,2.2,4.0
CCc1nnc(NC(=O)c2ccc(S(=O)(=O)N(CC(C)C)CC(C)C)cc2)o1,0.3,71.8*,17.1,23.8,1.6,4.1
COC(=O)c1ccc2c(c1O)C(=O)c1ccccc1C2=O,-0.4,65.7*,-6.1,3.1,1.6,3.6
Cc1ccc(N2CCN(c3ccc(NCc4nc5ccccc5n4C)cc3)CC2)cc1,1.8,12.8,15.2,5.6,-0.3,0.5
SMILES,RAM inhibit,WT yeast gro inh,NPY-Y1 PAM-ag,NPY-Y2 PAM-ag,NPY Y2 blocker,NPY Y1 blocker
Cc1ccc(NC2=C(Cl)C(=O)OC2NC(=O)c2ccccc2)cc1 (configuration not stated),9.3*,-12.5,4.9,1.1,2.0,-4.5
CCNc1nc(CSc2ccccc2)nc2sc(C)c(C)c12,-1.0,66.9*,-30.5,-12.1,10.4,8.5
OC(CNCc1ccc(Cl)cc1)(c1ccccc1)c1ccc(F)cc1 (configuration not stated),0.1,71.3*,-25.7,-7.8,/,7.4
N#C/C(=C\c1ccc(-c2ccccc2)cc1)c1nc(-c2ccco2)cs1,8.4*,-8.0,20.9,15.2,3.4,0.5
COc1ccccc1NC(=O)C1(c2ccccc2)CCCC1,1.6,-0.9,-12.0,-13.6,/,4.5
O=C(NCc1ccccc1)C1=C[C@@H](c2csc3ccccc23)C[C@@H](OCCCCO)O1,10.8*,-2.7,-1.9,-16.4,/,-3.8
O=C(CCl)Nc1ccc(-c2ccccc2)cc1,1.9,-7.6,18.8,-2.9,/,-4.5
CC(C)(Cc1ccc(O)cc1)NC(=O)CC(=O)N=Nc1c(O)[nH]c2ccc(Br)cc12,3.5,-9.4,5.8,3.6,/,1.1
Cc1noc2ncnc(Sc3ccccc3Cl)c12,-0.2,98.6*,-1.3,-10.0,-0.8,1.5
COc1ccccc1OCCNC(=O)/C=C/c1ccc([N+](=O)[O-])cc1,3.8,8.5,-18.4,-9.7,4.3,3.6
CCCn1c(=O)c(C(=O)Nc2ncccc2C)c(O)c2ccccc21,-1.6,48.8,-15.0,1.0,/,6.2
COc1ccc(/C=C/C(=O)c2ccccc2)c(OC)c1,1.4,21.8,-22.5,-9.6,/,0.0
CCOC(=O)Cn1nnnc1CN(Cc1cccs1)Cc1cc2cc(C)ccc2[nH]c1=O,2.3,1.4,1.0,4.2,3.2,-1.6
CCc1nnc(NCn2nc(C)cc2C)s1,0.9,-0.7,-30.0,-3.3,-0.1,0.3
Cc1cccc(-n2c(SCC(=O)N3CC(=O)Nc4ccccc43)nc3ccccc3c2=O)c1C,9.6*,22.0,8.4,7.7,4.8,3.4
Fc1cccc(NC(=S)NNc2c3ccccc3nc3ccccc23)c1,5.7,75.7*,20.3,14.9,/,-15.5
c1ccc2c(c1)nc(NCc1ccc3c(c1)OCO3)n2CCN1CCOCC1,1.8,-1.3,-26.8,-5.3,/,3.5
COc1ccc(C(=O)Nc2ccccc2C(=O)N/N=C/c2cccc3ccccc23)cc1,6.4,67.6*,-7.1,-8.7,0.9,0.5
O=S(=O)(c1ccc(Br)s1)N1CCN(c2ncccn2)CC1,0.4,-17.0,7.7,-0.4,2.1,-2.3
COc1cc(/C=N/N(C)c2ccccc2)cc(Cl)c1O,-1.6,59.4*,-2.0,9.1,-6.7,-7.3
CC(=O)Nc1ccccc1-c1nc2ccccc2nc1OCC(=O)c1ccc(Br)cc1,1.9,23.6,7.9,-2.5,1.4,8.7
